Data set [1] deals with T1, Prostaglandin E synthase (Homo sapiens, UniProt O14684).
T1 sequence (O14684 whole entry): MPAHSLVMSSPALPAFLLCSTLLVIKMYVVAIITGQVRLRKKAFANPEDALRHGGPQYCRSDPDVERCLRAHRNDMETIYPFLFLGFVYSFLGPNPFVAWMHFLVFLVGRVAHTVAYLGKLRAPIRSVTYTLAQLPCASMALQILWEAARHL
As to the kind of experiment: Displacement of [3H]PGH2 from human recombinant PGES1 expressed in CHOK1 cells. It is filed as cell-based, CHO-K1.

The nature of data set [2]: Oral bioavailability in rat at 20 mg/kg administered as single dose. It is filed as ADME, organism-based. Particulars: in vivo.
Data set [3] can be described thus: Half life in rat at 5 mg/kg, iv administered as single dose. It is filed as ADME, organism-based. Also noted: dose 5 mg/kg, route intravenous. The note with it: in vivo.
In data set [4] the test system is Blood. As to the kind of experiment: Inhibition of PGE2 production in LPS-stimulated human whole blood. Type of data set: functional, tissue-based.
For data set [5], the target named is T1, Prostaglandin E synthase. As to the kind of experiment: Inhibition of mPGES1 in IL-1-beta-stimulated human A549 cells assessed as blockade of PGH2 to PGE2 conversion in presence of 50% fetal bovine serum. It is filed as cell-based.
A short description of data set [6]: Metabolic stability in human liver hepatocytes assessed as compound remaining after 2 hrs. It is filed as ADME, cell-based, Hepatocyte. The note with it: read-out: Stability. Put shortly:
(§1)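 Compound incubated with hepatocytes (rat or human) for 2 h at 37 °C; read-out is % parent compound remaining; values are means of at least two experiments.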

Data set [7] can be described thus: Metabolic stability in rat liver hepatocytes assessed as compound remaining after 2 hrs. Type of data set: ADME, cell-based, Hepatocyte. Particulars: read-out: Stability. Put shortly:
as §1

In a further data set the target is T2, Thromboxane-A synthase (Homo sapiens, UniProt P24557).
T2 sequence (P24557 whole entry): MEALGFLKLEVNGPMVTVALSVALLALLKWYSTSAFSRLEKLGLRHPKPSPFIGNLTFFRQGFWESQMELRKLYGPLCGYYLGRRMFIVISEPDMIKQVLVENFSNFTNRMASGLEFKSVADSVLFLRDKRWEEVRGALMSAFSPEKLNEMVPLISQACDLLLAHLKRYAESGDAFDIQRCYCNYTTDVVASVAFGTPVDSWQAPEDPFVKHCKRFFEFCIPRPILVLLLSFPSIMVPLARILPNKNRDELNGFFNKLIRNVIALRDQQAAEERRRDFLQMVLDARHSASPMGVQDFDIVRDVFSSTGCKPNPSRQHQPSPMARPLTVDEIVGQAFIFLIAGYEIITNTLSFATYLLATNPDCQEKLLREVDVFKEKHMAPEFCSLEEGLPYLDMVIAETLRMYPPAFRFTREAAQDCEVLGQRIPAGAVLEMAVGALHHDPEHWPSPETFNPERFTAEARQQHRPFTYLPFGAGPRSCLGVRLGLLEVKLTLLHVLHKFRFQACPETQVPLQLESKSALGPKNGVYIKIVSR
As to the kind of experiment: Inhibition of TX synthase.

The target in data set [8] is Prostaglandin E synthase 2 (Homo sapiens, UniProt Q9H7Z7). As to the kind of experiment: Inhibition of human PGES2.
Prostaglandin E synthase 2, sequence (Q9H7Z7 whole entry): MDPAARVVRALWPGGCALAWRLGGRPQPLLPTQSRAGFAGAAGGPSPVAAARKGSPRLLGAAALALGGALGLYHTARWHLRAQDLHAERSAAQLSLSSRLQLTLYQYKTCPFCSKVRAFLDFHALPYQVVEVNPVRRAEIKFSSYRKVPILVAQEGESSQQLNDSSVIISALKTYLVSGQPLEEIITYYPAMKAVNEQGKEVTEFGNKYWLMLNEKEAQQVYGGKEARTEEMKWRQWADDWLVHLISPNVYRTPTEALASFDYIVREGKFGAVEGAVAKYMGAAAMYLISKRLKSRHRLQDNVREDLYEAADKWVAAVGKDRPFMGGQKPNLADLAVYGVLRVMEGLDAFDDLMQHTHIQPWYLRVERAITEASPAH
The subject of data set [9] is Blood. As to the kind of experiment: Inhibition of TXB2 production in LPS-stimulated human whole blood. Type of data set: functional, tissue-based.
A short description of data set [10]: Inhibition of PGES1 in guinea pig whole blood. It is filed as tissue-based. The note with it: Cavia porcellus.
The test system of a further data set is Cavia porcellus. As to the kind of experiment: Analgesic activity against LPS-induced thermal hyperalgesia in po dosed Hartley guinea pig assessed as decrease in paw withdrawal latency administered 1 hr before LPS challenge measured after […]. Type of data set: functional.
Data set [11] has as its system Blood. As to the kind of experiment: Inhibition of PGI2 production in LPS-stimulated human whole blood. It is filed as functional, tissue-based.
In data set [12] the test system is Blood. As to the kind of experiment: Inhibition of PGD2 production in LPS-stimulated human whole blood. Type of data set: functional, tissue-based.
Another data set concerns A549. As to the kind of experiment: Inhibition of PGF2alpha production in human A549 cells in presence of 50% fetal bovine serum. Type of data set: functional, cell-based.
Data set [13] can be described thus: Tmax in rat at 20 mg/kg. Type of data set: ADME, organism-based. Also noted: dose 20 mg/kg. The note with it: in vivo.
Data set [14] has as its system Blood. As to the kind of experiment: Inhibition of TXA2 production in human whole blood. It is filed as functional, tissue-based.
Data set [15] can be described thus: Half life in monkey. Type of data set: ADME, organism-based, Macaca mulatta. The note with it: rhesus monkey, in vivo.

The structures appear in SMILES notation. The source made the active and inactive calls.

By IC50 is commonly meant the point on the concentration scale where inhibition reaches its midpoint. A word on the bioavailability: it is the share of a dose that reaches the circulation, judged against a reference dose that is usually intravenous. A word on the half-life: it is the time needed for the level to fall by half in the phase considered. Consider `CC(C)COc1ccc2c(c1)c1cc(CC(C)(C)O)ccc1c1nc(-c3c(C#N)cccc3C#N)[nH]c21`, for which the IC50 at Prostaglandin E synthase [1] came out at 3 nM; with Blood [4], 290 nM. Also, the bioavailability in data set [2] worked out at 30%. Also, the half-life in data set [3] was 1.3 h.
For the molecule `CC(=O)c1ccc2c(c1)c1cc(C(C)=O)ccc1c1[nH]c(-c3c(F)cccc3Cl)nc21`, the IC50 was greater than 50000 nM at Prostaglandin E synthase [5] and 122 nM on Prostaglandin E synthase [1].
Consider `CC(C)(O)c1ccc2c(c1)c1cc(Cl)ccc1c1nc(-c3c(C#N)cccc3C#N)[nH]c21`, for which, in the data set on Blood [4], half-maximal inhibition (IC50) required 1400 nM.
On to `CS(=O)(=O)c1ccc(-c2ccc3c(c2)c2cc(Cl)ccc2c2nc(-c4c(C#N)cccc4C#N)[nH]c32)cc1`, for which inhibition in the data set with Blood [4] was half-maximal at 410 nM (IC50).
`CC(C)(O)Cc1ccc2c(c1)c1cc(OCCC3CC3)ccc1c1nc(-c3c(C#N)cccc3C#N)[nH]c21`: the IC50 on Prostaglandin E synthase [1] worked out at 0.9 nM; in the data set with Blood [4], 220 nM. Besides, the bioavailability in data set [2] is 76%. Also, the half-life in data set [3] is 1.6 h.
Turning to `COCC#Cc1ccc2c(c1)c1cc(Cl)ccc1c1nc(-c3c(C#N)cccc3C#N)[nH]c21`, in the data set with Blood [4], the IC50 is 1100 nM.
Same read-out and setting: as for `CS(=O)(=O)c1ccc2c(c1)c1cc(Cl)ccc1c1nc(-c3c(C#N)cccc3C#N)[nH]c21`, the figure is greater than 10000 nM.
For `CC(C)(O)CCc1ccc2c(c1)c1cc(Cl)ccc1c1nc(-c3c(C#N)cccc3C#N)[nH]c21`, the half-life in [3] was 14 h. In addition, the IC50 in the data set on Blood [4] is 200 nM.
Consider `CC(C)CCOc1ccc2c(c1)c1cc(CC(C)(C)O)ccc1c1[nH]c(-c3c(C#N)cccc3C#N)nc21`, for which the remaining at 2 h stood at 30% in data set [6] and 8% in [7]. Further, the bioavailability in data set [2] was determined as 46%. In data set [3], the half-life was 4.8 h. Besides, half-maximal inhibition in the data set with Blood [4] (IC50) required 150 nM.
Consider `CC(C)(O)Cc1ccc2c(c1)c1cc(OCCC3CC3)ccc1c1[nH]c(-c3c(C#N)cc(F)cc3C#N)nc21`, for which the IC50 was 30000 nM on Thromboxane-A synthase and greater than 30000 nM in [8]. The remaining at 2 h stood at 81% in data set [6] and 68% in [7]. This molecule showed a bioavailability in [2] of 68%. Besides, the half-life in [3] is 2.3 h.
Consider `CC(C)(O)C#Cc1ccc2c(c1)c1cc(C#CC3CC3)ccc1c1nc(-c3c(C#N)cccc3C#N)[nH]c21`, for which the IC50 stood at 1 nM on Prostaglandin E synthase [1] and 76 nM in the data set with Blood [4]. For the same molecule, in data set [3], the half-life is 40 h.
A word on the ED50: it is the dose that gives a 50% effect, or the effect in half of the subjects. `CC(C)(O)C#Cc1ccc2c(c1)c1cc(Cl)ccc1c1nc(-c3c(C#N)cccc3C#N)[nH]c21`: the IC50 was greater than 40000 nM in the data set on Blood [9]; 800 nM against Thromboxane-A synthase; 100 nM in data set [10]; greater than 30000 nM in data set [8]; greater than 40000 nM in the data set on A549; 200 nM in the data set with Blood [4]. The ED50 in the data set with Cavia porcellus is 30 mg/kg. Further, the remaining at 2 h in data set [6] and in [7] was 97% throughout. Further, the outcome in the data set with Blood [11] and in the data set on Blood [12] was inactive. The half-life in [3] is 20 h.
In general, Tmax refers to the time at which the peak concentration occurs. Turning to `CC(C)(O)Cc1ccc2c(c1)c1cc(Cl)ccc1c1nc(-c3c(C#N)cccc3C#N)[nH]c21`, the IC50 at Prostaglandin E synthase [1] amounted to 2 nM; with Blood [4], 250 nM. Moreover, the Tmax in data set [13] was found to be 1 h. The half-life in data set [3] was 8.4 h.
`CC(C)(O)Cc1ccc2c(c1)c1cc(OCC3CC3)ccc1c1nc(-c3c(C#N)cccc3C#N)[nH]c21`: the IC50 was 3 nM on Prostaglandin E synthase [1] and 350 nM with Blood [4]. Further, the remaining at 2 h in data set [6] is greater than 99%. In data set [2], this molecule displayed a bioavailability of 36%. In data set [3], this molecule had a half-life of 5.5 h.
With `CC(C)(O)Cc1ccc2c(c1)c1cc(OCCC3CC3)ccc1c1nc(-c3c(C#N)cc(F)cc3C#N)[nH]c21`, the figures for the IC50 in the data set with Blood [9], with A549 and with Blood [4] were greater than 40000 nM, greater than 40000 nM and 140 nM, respectively. Besides, the result with Blood [14], with Blood [11] and with Blood [12] was inactive. In the data set with Cavia porcellus, the ED50 turned out to be 14 mg/kg.
In the case of `N#Cc1cccc(C#N)c1-c1nc2c3ccc(Cl)cc3c3ccccc3c2[nH]1`, the half-life in data set [15] is 1.3 h; in data set [3] it was 1.5 h. The figures for the IC50 (in data set [10]; in data set [8]; in the data set on A549) were 100 nM, greater than 30000 nM and greater than 40000 nM, respectively. In addition, in the data set with Cavia porcellus, the ED50 worked out at 100 mg/kg. Besides, in data set [6], the remaining at 2 h came to 90%.
As for `N#Cc1cccc(C#N)c1-c1nc2c3ccc(Cl)cc3c3cc(C#CC4(O)CCCC4)ccc3c2[nH]1`, the IC50 in the data set on Blood [4] worked out at 260 nM.
The same measure, in the same setting: next, `N#Cc1cccc(C#N)c1-c1nc2c3ccc(Cl)cc3c3cc(C#Cc4ccncc4)ccc3c2[nH]1`: 390 nM.
In the case of `CC(C)(O)Cc1ccc2c(c1)c1cc(OCCCC(F)(F)F)ccc1c1nc(-c3c(C#N)cccc3C#N)[nH]c21`, the IC50 at Prostaglandin E synthase [1] was 1 nM; with Blood [4], 250 nM. The remaining at 2 h came out at 98% in [6] and 92% in data set [7]. In addition, the bioavailability in data set [2] is 85%. The half-life in [3] was 3.3 h.
In the data set on Blood [4], `N#Cc1cccc(C#N)c1-c1nc2c3ccc(Cl)cc3c3cc(C#Cc4cccnc4)ccc3c2[nH]1` gave an IC50 of 530 nM.
On the same count and under the same terms, as for `N#CCCCOc1ccc2c(c1)c1cc(Cl)ccc1c1nc(-c3c(C#N)cccc3C#N)[nH]c21`, the figure is 380 nM; as for `N#Cc1cccc(C#N)c1-c1nc2c3ccc(Cl)cc3c3cc(OCCn4cccc4)ccc3c2[nH]1`, 380 nM.
For `CCc1ccc2c(c1)c1cc(C#CC(C)(C)O)ccc1c1[nH]c(-c3c(C#N)cccc3C#N)nc21`, the results for the IC50 on Prostaglandin E synthase [1] and with Blood [4] were 1 nM and 370 nM, respectively. Further, the half-life in data set [3] is 7 h.

(Values after ChEMBL document CHEMBL1156058, “Discovery of disubstituted phenanthrene imidazoles as potent, selective and orally active mPGES-1 inhibitors” (Bioorg Med Chem Lett, 2009).)
